“Also recorded” adds a separate entry of the source.

Here are results for five molecules from PMC9662183 (Journal of medicinal chemistry, 2022).

Data set [1] can be described thus: Stability in mouse plasma. In kind it is in vitro ADME. As to conditions: mouse plasma (CD-1), 1 μM, 37 °C. The method in brief: (§1)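 Test compound at 1 μM final was incubated at 37 °C in CD-1 mouse plasma, or in simulated gastric or intestinal fluid made per the USP National Formulary. Samples were taken at 0, 5, 15, 30, 60, 120 and 240 min and quenched with 3 volumes of acetonitrile/1% formic acid, then centrifuged. Prodrug and released parent were measured by HPLC-UV (Fmoc-Cl derivatization, 254 nm) and/or LC-MS/MS (MRM), and t1/2 was calculated.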

The nature of data set [2]: Stability in mouse liver homogenate. Format: in vitro ADME. To be noted: for Half-life, tissue homogenate liver: mouse liver homogenate, 1 μM, 37 °C.
Data set [3] in a line: Conversion of prodrugs into ψ-GSH in brain homogenate. In kind it is in vitro ADME, mouse. To be noted: freshly prepared brain homogenates containing proteinase inhibitors.
The nature of data set [4]: Conversion of prodrugs into ψ-GSH in liver homogenate. Format: in vitro ADME, mouse. As to conditions: liver homogenates.
The nature of data set [5]: Brain and plasma distribution study in CD-1 mice. Format: in vivo, mouse. As to conditions: CD1 mice.
Data set [6] concerns i.c.v. Aβ1–42-injected C57BL/6 mice. In words: Spontaneous alternation T-maze in i.c.v. Aβ1–42-injected mice. In kind it is in vivo, mouse. To be noted: for T-maze alternation rate: mouse, in vivo, po, 250 mg/kg.
Another data set deals with GFAP and Iba1 staining. Format: in vivo, mouse. As to conditions: i.c.v. Aβ-injected mice, 250 mg/kg oral.
In another data set the test system is brain GSH. In words: Quantitation of GSH in brain of i.c.v. Aβ-injected mice. Format: in vivo, mouse. To be noted: 250 mg/kg oral.
Data set [7] deals with glyoxalase enzyme pathway (AGE content). In words: Brain advanced glycation endproducts. Format: in vivo, mouse. As to conditions: i.c.v. Aβ-injected mice, 250 mg/kg oral.
Data set [8] is described as follows: Stability in simulated gastric fluid. In kind it is in vitro ADME. The method in brief: as §1
Data set [9] is described as follows: Stability in simulated intestinal fluid. In kind it is in vitro ADME. As to conditions: SIF, 1 μM, 37 °C. In short, it runs like this: as §1
Data set [10] is described as follows: Stability in mouse brain homogenate. Format: in vitro ADME. To be noted: 1 μM, 37 °C.
Data set [11] deals with glyoxalase pathway (D-lactate). The data set can be described thus: Brain D-lactate measurement. In kind it is in vivo, mouse. To be noted: wild type C57BL/6 mice, 500 mg/kg oral, multiple time points.

For the molecule “NH2-γ-L-Glz[-L-Thz-Gly-OH]-OH [prodrug 4]”, in data set [1], the “Half-life, plasma” value was found to be 30.64 h. Also, in [2], the “Half-life, tissue homogenate liver” value was found to be 115.5 h.

Take `Cl.N[C@@H](CNC(=O)N[C@@H](CS)C(=O)NCC(=O)OC1CCCC1)C(=O)OC1CCCC1` [prodrug 5, HCl.NH2-γ-L-Glz[-L-Cys(SH)-Gly-OcPe]-OcPe]: the “conversion into / release of ψ-GSH in brain homogenate” value in data set [3] is “relatively higher and sustained release; also recorded: detected”. The “conversion into / release of ψ-GSH in liver homogenate” value in data set [4] was “relatively higher and sustained release; also recorded: detected”. Also, the “plasma Cmax versus ψ-GSH” value in data set [5] (250 mg/kg oral, comparison ψ-GSH 500 mg/kg i.p.) is given as “increased Cmax”. The “brain levels of ψ-GSH after prodrug administration versus ψ-GSH treatment” value in data set [5] (prodrug 250 mg/kg oral vs ψ-GSH 500 mg/kg i.p.) is recorded as “lower than”. Besides, in [5] (prodrug 250 mg/kg oral, 2-6 h), the “relative brain AUC” value stood at 1.22 nmol·h/mg tissue. Besides, the T-maze alternation rate entry in data set [6] was “effective in improving the alternation behavior”. Besides, the “Iba1 staining in dorsal hippocampus” value in the data set on GFAP and Iba1 staining is “significantly reduced”. Besides, in the data set with brain GSH, the “brain reduced GSH compared to the Aβ-only group” value was “significantly increased”. The “brain total AGE content versus Aβ1–42 group” value in [7] was “significantly reduced”.

What is called half-life is how long it takes for the measured level to halve. Higher therefore signals slow decline. `CC(=O)SC[C@H](NC(=O)NC[C@H](N)C(=O)O)C(=O)NCC(=O)O` [prodrug 1, NH2-γ-L-Glz[-L-Cys(SAc)-Gly-OH]-OH] gave a half-life at 1 μM in data set [8] (simulated gastric fluid (SGF)) of about 24 h.

“N-Ethyloxycarbonyl-γ-L-Glz[-L-Cys(SCOOEt)-Gly-OH]-OH [prodrug 7]”: the “Half-life, GI tract gastric phase” value in data set [8] (SGF, 1 μM, 37 °C) is 17.96 h. For the same molecule, the “Half-life, GI tract intestinal phase” value in [9] was 24.24 h. The “Half-life, plasma” value in data set [1] was 113.6 h. In addition, the “Half-life, tissue homogenate brain” value in data set [10] was determined as 9.79 h. The “Half-life, tissue homogenate liver” value in [2] is on record as 1.30 h. In addition, the “conversion into / release of ψ-GSH in brain homogenate” value in [3] is on record as “detected”. In addition, in [4], the “conversion into / release of ψ-GSH in liver homogenate” value was “detected”. The T-maze alternation rate entry in data set [6] was “effective in improving the alternation behavior”. In [6] (oral treatment, 250 mg/kg once a day, Aβ-only 3.22 ± 0.27), the “T-maze repetitive arm entries” value worked out at 1.00 ± 0.31. Also, in the data set with GFAP and Iba1 staining, the “GFAP staining in dorsal hippocampus” value is listed as “significant reduction”; the “Iba1 staining in dorsal hippocampus” value is “significantly reduced”; the “astrocytic and microglial reactivity (GFAP, Iba1) in dentate gyrus” value is on record as “Mitigation”. Also, in the data set with brain GSH, the “brain reduced GSH compared to the Aβ-only group” value was “significantly increased”. Also, the “brain total AGE content versus Aβ1–42 group” value in data set [7] was “significantly reduced”. Also, the “brain D-lactate release” value in data set [11] is on record as “immediate spike”.

For `CCOC(=O)SC[C@H](NC(=O)NC[C@H](N)C(=O)OC1CCCC1)C(=O)NCC(=O)OC1CCCC1` [prodrug 6, NH2-γ-L-Glz[-L-Cys(SCOOEt)-Gly-OcPe]-OcPe], the “major metabolite in liver homogenate incubates” value in [2] (liver homogenate) is given as “thiocarbonate cleavage product”. Further, in data set [3], the “conversion into / release of ψ-GSH in brain homogenate” value was “relatively higher and sustained release”. The “conversion into / release of ψ-GSH in liver homogenate” value in [4] is “relatively higher and sustained release”.
